Results collected from several papers.
Each line is one published result; the experiments were not run side by side.
Target: Tyrosine-protein kinase Mer (MERTK, Homo sapiens, UniProt Q12866)
Sequence (Q12866 21-999, as in one of the studies): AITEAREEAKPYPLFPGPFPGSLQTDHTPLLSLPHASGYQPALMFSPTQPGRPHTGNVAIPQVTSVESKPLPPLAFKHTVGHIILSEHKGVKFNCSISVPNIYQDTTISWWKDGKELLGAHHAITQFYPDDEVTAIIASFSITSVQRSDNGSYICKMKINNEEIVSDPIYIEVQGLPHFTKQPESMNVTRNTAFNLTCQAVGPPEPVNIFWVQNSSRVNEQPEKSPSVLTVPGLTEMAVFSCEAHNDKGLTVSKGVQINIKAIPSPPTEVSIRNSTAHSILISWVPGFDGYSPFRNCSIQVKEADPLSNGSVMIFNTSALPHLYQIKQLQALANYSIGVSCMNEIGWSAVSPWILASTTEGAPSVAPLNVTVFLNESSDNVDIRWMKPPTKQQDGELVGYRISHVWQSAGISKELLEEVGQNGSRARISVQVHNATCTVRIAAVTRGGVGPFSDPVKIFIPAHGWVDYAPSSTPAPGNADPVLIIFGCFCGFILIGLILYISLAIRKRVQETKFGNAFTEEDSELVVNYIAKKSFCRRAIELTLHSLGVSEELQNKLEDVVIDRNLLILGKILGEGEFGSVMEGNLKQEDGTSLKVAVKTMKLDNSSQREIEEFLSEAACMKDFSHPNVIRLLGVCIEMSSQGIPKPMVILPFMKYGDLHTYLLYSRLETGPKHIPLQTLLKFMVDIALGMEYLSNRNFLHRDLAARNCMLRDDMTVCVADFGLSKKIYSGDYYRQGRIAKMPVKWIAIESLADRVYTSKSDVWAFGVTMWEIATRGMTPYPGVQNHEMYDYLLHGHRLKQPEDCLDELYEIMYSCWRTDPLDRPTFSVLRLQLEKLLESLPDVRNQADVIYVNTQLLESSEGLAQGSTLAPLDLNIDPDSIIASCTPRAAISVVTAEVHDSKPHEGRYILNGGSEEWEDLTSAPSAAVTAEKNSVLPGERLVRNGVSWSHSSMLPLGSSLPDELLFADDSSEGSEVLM

SMILES	read-out	technique	tested at	remaining binding [%]
c1cncc(-c2cccc(Nc3nccc(NC4CCCCC4)n3)c2)c1	binding	competition with immobilised ligand	10 µM	4.6
CN(CCCC(F)(F)F)c1nccc(-c2cnn3ncccc23)n1	binding	–	1 µM	100
CCc1ccccc1C(=O)Nc1n[nH]c2c(C)c(F)c(C3C(C#N)=C(C)N(C)C(C)=C3C#N)cc12	cell-free assay	competition with immobilised ligand	1 µM	80
CNC(=O)[C@@H]1CC[C@@H](n2c(-c3ccc4cnccc4c3)nc3ccc(C(=O)NCc4cccc(C(N)=O)c4)cc32)C1	binding	competition with immobilised ligand	1 µM	100
C=CC(=O)N1CCC(C(=O)NCC(=O)N2CCN(c3nc(-c4cnc(N)nc4C(F)F)nc(N4CCOCC4)n3)CC2)CC1	binding	competition with immobilised ligand	1 µM	94
Nc1ncc2c(n1)-c1c([nH]c3ccc(C#CC4CC4)cc13)CCCC2	binding	competition with immobilised ligand	1 µM	100
CN(c1nccc(-c2cnn3ncccc23)n1)C1CC1	binding	–	1 µM	100
O=C(NCCCN1CCOCC1)c1ccc(Nc2nccc(-c3cc4ccccc4s3)n2)cc1	binding	competition with immobilised ligand	1 µM	45
O=C(NCC1CCOCC1)c1n[nH]cc1NC(=O)c1c(F)cccc1F	binding	competition with immobilised ligand	1 µM	98
O=C(N[C@H]1CCCCC/C=C\C2C[C@@]2(C(=O)O)NC(=O)[C@@H]2C[C@@H](Oc3ccncc3)CN2C1=O)OC1CCCC1 (stereo partly drawn)	binding	competition with immobilised ligand	1 µM	64
O=C(NCCCN1CCOCC1)c1ccc(Nc2ncc(Cl)c(-c3ccc(Cl)s3)n2)cc1	binding	competition with immobilised ligand	1 µM	5.5
CN(C)c1nccc(-c2cnn3ncccc23)n1	binding	–	1 µM	87
CS(=O)(=O)N1CCCC(NC(=O)[C@H](CCC2CCCCC2)NC(=O)c2ccc(CNc3ncnc4c3nnn4-c3ccccc3)cc2)C1 (stereo partly drawn)	cell-free assay	competition with immobilised ligand	0.1 µM	91
C[C@H]1CCN(c2nccc(-c3cnn4ncccc34)n2)C1	binding	–	1 µM	94
CS(=O)(=O)c1cc(C2(NC(=O)c3cncc4c3cnn4-c3ccc(F)cc3)CC2)ccn1	cell-free assay	competition with immobilised ligand	1 µM	100
CCN1CCN(Cc2ccc(C(=O)Nc3ccc(C)c(Oc4ccc5c(c4)CC(=O)N5)c3)cc2C(F)(F)F)CC1	binding	competition with immobilised ligand	1 µM	100
C[C@@]1(Cc2ccc(C#N)cc2)C(=O)N(c2cc(Cl)cc(Cl)c2)c2ncc(C(=O)NC3(c4nc(C5CCC5)no4)CC3)n21	cell-free assay	competition with immobilised ligand	1 µM	100
COc1ccnn2ncc(-c3ccnc(N(C)C)n3)c12	binding	–	1 µM	99
O=C(c1ccc(Nc2ncc(Cl)c(-c3cc4ccccc4s3)n2)cc1)N1CCC(N2CCCC2)CC1	binding	competition with immobilised ligand	1 µM	1.8
COc1cc(-c2cn(C3CCc4c(F)cccc4N(CC(F)(F)F)C3=O)nn2)ccc1-n1cnc(C)c1 (stereo not drawn)	cell-free assay	competition with immobilised ligand	1 µM	100
Cc1cnn2ncc(-c3ccnc(N(C)C)n3)c2c1	binding	–	1 µM	100
